Data published in ChEMBL document CHEMBL2390829, “N-alkylated 2,3,3-trimethylindolenines and 2-methylbenzothiazoles. Potential lead compounds in the fight against Saccharomyces cerevisiae infections” (Eur J Med Chem, 2013).
Converted amounts (≈) assume the structure as drawn.

How the values were obtained:
[1] = Lipophilicity, log P of the compound; assay type: physicochemical; conditions: octanol/water
Candida albicans = experiment: Antifungal activity against Candida albicans SC5314 after 24 hrs; assay type: functional; conditions: SC5314, 24 h
Summary of the method: (§1)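 C. albicans SC5314 or S. cerevisiae BY4741a (S288C derivative) grown 12 h at 30 °C, 200 rpm in YPD. 3×10^4 cells seeded per well of a 96-well plate with 1:2 serial dilutions of compound (stocks in 20% v/v DMSO and medium). DMSO and medium served as controls. Growth was scored visually after 24 h at 30 °C. MIC was taken as the well before first growth. Run twice.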

[2] = tested on: Schizosaccharomyces pombe; experiment: Antifungal activity against Schizosaccharomyces pombe after 24 hrs; assay type: functional
Summary of the method: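 S. pombe NJ2 h⁻ (ura4-D18 leu1-32 ade6-M210 his7-366) precultured 12 h at 30 °C, 200 rpm in yeast extract broth (YE). 3×10^4 cells were exposed in 96-well plates to 1:2 serial dilutions of compound (stocks in 20% v/v DMSO and medium), with DMSO and medium controls. Growth was read visually at 24 h, 30 °C. MIC was the well preceding first visible growth. Duplicate experiments.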

Saccharomyces cerevisiae = experiment: Antifungal activity against Saccharomyces cerevisiae BY4741a after 24 hrs; assay type: functional; summary of the method: as §1

| Structure (SMILES) | logP [1] | MIC (Candida albicans) | MIC [2] | MIC (Saccharomyces cerevisiae) | logP ([1]; read-out: logP) |
| --- | --- | --- | --- | --- | --- |
| CC1=[N+](CCCS(=O)(=O)[O-])c2ccccc2C1(C)C | -4.33 | 1000 µg/mL (≈ 3.55 mM) | 1000 µg/mL (≈ 3.55 mM) | 1000 µg/mL (≈ 3.55 mM) | – |
| CC1=[N+](C)c2ccccc2C1(C)C.[I-] | – | 1000 µg/mL | 500 µg/mL | 500 µg/mL | -0.691 |
| CC[N+]1=C(C)C(C)(C)c2ccccc21.[I-] | – | 1000 µg/mL | 500 µg/mL | 500 µg/mL | -0.315 |
| CCC[N+]1=C(C)C(C)(C)c2ccccc21.[I-] | – | 1000 µg/mL | 250 µg/mL | 250 µg/mL | 0.188 |
| CCCCCC[N+]1=C(C)C(C)(C)c2ccccc21.[I-] | – | 1000 µg/mL | 125 µg/mL | 125 µg/mL | 1.76 |
| CCCCCCC[N+]1=C(C)C(C)(C)c2ccccc21.[I-] | – | 1000 µg/mL | 62.5 µg/mL | 125 µg/mL | 2.26 |
| CCCCCCCCC[N+]1=C(C)C(C)(C)c2ccccc21.[I-] | – | 1000 µg/mL | 31.3 µg/mL | 31.3 µg/mL | 3.27 |
| CCCCCCCCCC[N+]1=C(C)C(C)(C)c2ccccc21.[I-] | – | 500 µg/mL | 15.6 µg/mL | 15.6 µg/mL | 3.78 |
| CC1=[N+](Cc2ccccc2)c2ccccc2C1(C)C.[Br-] | – | 1000 µg/mL | 1000 µg/mL | 1000 µg/mL | 0.904 |
| CC1=Nc2ccccc2C1(C)C | – | 500 µg/mL (≈ 3.14 mM) | 250 µg/mL (≈ 1.57 mM) | 1000 µg/mL (≈ 6.28 mM) | 3.29 |
| Cc1sc2ccccc2[n+]1C.[I-] | – | 1000 µg/mL | 500 µg/mL | 500 µg/mL | -1.08 |
| CCC[n+]1c(C)sc2ccccc21.[I-] | – | 1000 µg/mL | 250 µg/mL | 250 µg/mL | -0.199 |
| CCCC[n+]1c(C)sc2ccccc21.[Br-] | – | 1000 µg/mL | 250 µg/mL | 250 µg/mL | 0.36 |
| CCCCC[n+]1c(C)sc2ccccc21.[Br-] | – | 1000 µg/mL | 250 µg/mL | 62.5 µg/mL | 1.25 |
| CCCCCC[n+]1c(C)sc2ccccc21.[Br-] | – | 1000 µg/mL | 250 µg/mL | 62.5 µg/mL | 1.37 |
| CCCCCCC[n+]1c(C)sc2ccccc21.[Br-] | – | 1000 µg/mL | 125 µg/mL | 31.3 µg/mL | 1.88 |
| CCCCCCCC[n+]1c(C)sc2ccccc21.[Br-] | – | 1000 µg/mL | 62.5 µg/mL | 15.6 µg/mL | 2.38 |
| Cc1sc2ccccc2[n+]1Cc1ccccc1.[Br-] | – | 1000 µg/mL | 1000 µg/mL | 1000 µg/mL | 0.517 |
| Cc1sc2ccccc2[n+]1CCCS(=O)(=O)[O-] | -4.576 | 1000 µg/mL (≈ 3.69 mM) | 1000 µg/mL (≈ 3.69 mM) | 1000 µg/mL (≈ 3.69 mM) | – |
| Cc1nc2ccccc2s1 | – | 1000 µg/mL (≈ 6.7 mM) | 250 µg/mL (≈ 1.68 mM) | 1000 µg/mL (≈ 6.7 mM) | 2.08 |

Continued, values first:

| logP [1] | MIC (Candida albicans) | MIC [2] | MIC (Saccharomyces cerevisiae) | logP ([1]; read-out: logP) | Structure (SMILES) |
| --- | --- | --- | --- | --- | --- |
| – | 1000 µg/mL | 250 µg/mL | 250 µg/mL | 0.747 | CCCC[N+]1=C(C)C(C)(C)c2ccccc21.[I-] |
| – | 1000 µg/mL | 125 µg/mL | 250 µg/mL | 1.25 | CCCCC[N+]1=C(C)C(C)(C)c2ccccc21.[I-] |
| – | 1000 µg/mL | 62.5 µg/mL | 62.5 µg/mL | 2.77 | CCCCCCCC[N+]1=C(C)C(C)(C)c2ccccc21.[I-] |
| -4.114 | 1000 µg/mL (≈ 3.39 mM) | 1000 µg/mL (≈ 3.39 mM) | 1000 µg/mL (≈ 3.39 mM) | – | CC1=[N+](CCCCS(=O)(=O)[O-])c2ccccc2C1(C)C |
| – | 1000 µg/mL | 250 µg/mL | 500 µg/mL | -0.701 | CC[n+]1c(C)sc2ccccc21.[I-] |
| – | 500 µg/mL | 31.3 µg/mL | 7.8 µg/mL | 2.89 | CCCCCCCCC[n+]1c(C)sc2ccccc21.[Br-] |
| – | 250 µg/mL | 7.8 µg/mL | 3.9 µg/mL | 3.39 | CCCCCCCCCC[n+]1c(C)sc2ccccc21.[Br-] |
| -4.411 | 1000 µg/mL (≈ 3.5 mM) | 1000 µg/mL (≈ 3.5 mM) | 1000 µg/mL (≈ 3.5 mM) | – | Cc1sc2ccccc2[n+]1CCCCS(=O)(=O)[O-] |
| – | 0.49 µg/mL (≈ 0.00053 mM) | 0.49 µg/mL (≈ 0.00053 mM) | 0.49 µg/mL (≈ 0.00053 mM) | – | C[C@@H]1[C@H](O)[C@@H](C)/C=C/C=C/C=C/C=C/C=C/C=C/C=C/[C@H](O[C@@H]2O[C@H](C)[C@@H](O)[C@H](N)[C@@H]2O)C[C@@H]2O[C@](O)(C[C@@H](O)C[C@@H](O)[C@H](O)CC[C@@H](O)C[C@@H](O)CC(=O)O[C@H]1C)C[C@H](O)[C@H]2C(=O)O [AMPHOTERICIN B] |
| – | 1000 µg/mL (≈ 4.97 mM) | 31.2 µg/mL (≈ 0.155 mM) | 1000 µg/mL (≈ 4.97 mM) | – | c1ccc2[nH]c(-c3cscn3)nc2c1 [THIABENDAZOLE] |
